Compound activity deposited in PubChem by The Scripps Research Institute Molecular Screening Center.
In the library only some 4.6% were active in any assay of this set; here they are far more common.
GPR7 antag: GPR7 receptor antagonists, primary screen, cell-based, fluorescence, single concentration; Neuropeptides B/W receptor type 1 (Homo sapiens), P48145; GPR7-expressing cells, fluorescence antagonist assay; inhibition, % at 4.4 µM; 290,000 compounds, 1.1% hits; AID 1861, 2009; in the data active = inhibition above about 16%, passing the limit was not always enough;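 note: cells stimulated with the agonist NPW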
OX1R antag-1: antagonists of human orexin 1 receptor (OX1R). OX1R-expressing cells, FRET antagonist read-out. 330,000 compounds, 1.8% hits. AID 485270, 2010. inhibition, % at 6.6 µM. Orexin/Hypocretin receptor type 1 (Homo sapiens), O43613; in the data active = inhibition mostly above about 38%, no sharp cut-off; inactive = mostly below about 40%
Target sequence (O43613 whole entry, looked up): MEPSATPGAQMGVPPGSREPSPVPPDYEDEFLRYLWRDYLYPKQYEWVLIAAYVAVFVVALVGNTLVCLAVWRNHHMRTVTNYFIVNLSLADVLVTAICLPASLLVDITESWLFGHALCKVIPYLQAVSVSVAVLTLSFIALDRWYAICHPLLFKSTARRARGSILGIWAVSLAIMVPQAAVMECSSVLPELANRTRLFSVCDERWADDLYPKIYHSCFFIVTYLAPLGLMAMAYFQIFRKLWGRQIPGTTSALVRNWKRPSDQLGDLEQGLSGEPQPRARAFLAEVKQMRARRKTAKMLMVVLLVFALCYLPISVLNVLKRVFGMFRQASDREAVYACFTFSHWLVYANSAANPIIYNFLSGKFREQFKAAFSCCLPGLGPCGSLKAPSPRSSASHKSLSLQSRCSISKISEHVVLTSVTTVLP
TAAR1 antagonist: human TAAR1 antagonists, primary screen, Fluo-8 calcium fluorescence, CHO RD-HGA16 cells; antagonist; AID 624466, 2012; 360,000 compounds, 1.5% hits; inhibition, % at 3 µM; Trace amine-associated receptor 1 (Homo sapiens), Q96RJ0;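 active = inhibition above a per-plate cutoff, the mean inhibition of test compounds on that plate plus 3 SD, cut at about 49% in these data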
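System: CHO RD-HGA16 cells bearing hTAAR1. Reagent: EC80 β-phenethylamine stimulus. Schedule: seeding 17-24 h prior, 75-min 37 °C, 30-min RT dye loading. Signal: Fluo-8 intracellular calcium dye fluorescence, real-time kinetic reads. Read-out: % inhibition from peak post-agonist over basal fluorescence ratio. Benchmarks: vehicle wells and EC80 agonist wells. Replicates: n of 1.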
CHO parental Ca: ATP-evoked calcium signal inhibitors, parental CHO, primary screen, counter-screen for OX1R antagonist project, cell-based, fluorescence, Fluo-8 calcium dye; parental CHO-K1, ATP-induced calcium, Fluo-8 fluorescence; inhibition, % at 5.6 µM; AID 463079, 2010; 330,000 compounds, 0.63% hits;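 active = inhibition above that plate's mean sample inhibition plus 3 SD, cut at about 26% in these data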
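Material – parental CHO cells · Reagent – ATP stimulus · Compound – single nominal dose of 5.6 µM per compound · Detection – Fluo-8 fluorescence · Read-out basis – percent inhibition of calcium signal · Controls – ATP-challenged DMSO wells low, unchallenged DMSO wells high · Repeats – no replicates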
OX1R antag-2: OX1R (HCRTR1) antagonists, primary screen, fluorescence, CHO/OX1R cells, Fluo-8 calcium, orexin A. Orexin/Hypocretin receptor type 1 (Homo sapiens), O43613. Fluo-8 calcium fluorescence. 330,000 compounds, 0.43% hits. inhibition, % at 5 µM;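 active = inhibition above its plate's threshold, mean inhibition of all tested compounds on the plate plus 3 SD, cut at about 37% in these data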
TAAR1 agonist: human TAAR1 agonists, primary screen, Fluo-8 calcium fluorescence, CHO RD-HGA16 cells; 360,000 compounds, 0.99% hits; AID 624467, 2012; vehicle wells 0%, saturating PEA agonist 100%; activation, % at 3 µM;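 active = activation above the mean activation of all test compounds in the run plus 3 SD, cut at about 38% in these data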
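Test system: RD-HGA16 (CHO) cells co-expressing Gα16 and hTAAR1 / Benchmarks: DMSO vehicle as 0%, PEA at EC100 as 100% / Repeats: no replicates (n 1) / Measure: % activation from peak over basal fluorescence ratio, DMSO-to-PEA scaled / Timing: 17-24 h plating, Fluo-8 75 min 37 °C, 30 min RT / Technique: kinetic Fluo-8 calcium fluorescence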
nonsel antag count: nonselective antagonists in TAAR1 counter-screen cells, counter-screen for hTAAR1 antagonist project, cell-based, fluorescence, calcium. shares compounds with TAAR1 antagonist. counterscreen cell line, antagonist mode. inhibition, % at 3 µM. 2,400 compounds, 77% hits. AID 651780, 2012; in the data active = inhibition above about 22%;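 note: CHO-Ga16 host cells stimulated with ATP at an EC80 level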
TAAR1 ant conf: human TAAR1 antagonists, retest of hits, confirmation, cell-based, fluorescence; shares compounds with TAAR1 antagonist; TAAR1-expressing cells, fluorescence antagonist read-out; inhibition, % at 3 µM; 2,400 compounds, 40% hits; in the data active = inhibition above about 49%;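 note: CHO-Ga16 host cells challenged with agonist PEA near its EC80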
Ga16 ag counter: calcium activation in Ga16-expressing cells, counter-screen for TAAR1 antagonist project, cell-based, fluorescence | shares compounds with TAAR1 antagonist | agonist counterscreen | activation, % at 3 µM | 2,400 compounds, 18% hits | AID 651953, 2012; in the data active = activation above about 12%
TAAR1 ag counter: TAAR1 activation by candidate antagonists – cell-based, fluorescence, counter-screen for TAAR1 antagonist project | hTAAR1 cell line, agonist mode | shares compounds with TAAR1 antagonist | activation, % at 3 µM | 2,400 compounds, 2% hits; in the data active = activation above about 37%;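 note: CHO cells stably expressing TAAR1 with calcium dye readout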
Large screens that a line does not name were inactive (follow-up assays come after a bar, where shown).

C=CCNc1ccc2c(c1)OC[C@H](CC(C)C)NS2(=O)=O	none (no result: GPR7 antag, OX1R antag-1, CHO parental Ca, OX1R antag-2)
COC(=O)c1cn(C)c2ccc(S(=O)(=O)N(C)C3CCCCC3)cc2c1=O	none (no result: GPR7 antag, OX1R antag-1, CHO parental Ca, OX1R antag-2)
Cc1c(-c2ccccc2)oc2c(C(=O)OCC(=O)Nc3cccc(F)c3)cccc2c1=O	TAAR1 antagonist 63 | nonsel antag count 33 | TAAR1 ant conf 64 | Ga16 ag counter inactive | TAAR1 ag counter inactive
CN(C)c1ccc(C(CNS(=O)(=O)c2ccc3ccccc3c2)N2CCOCC2)cc1 (configuration not stated)	none (no result: GPR7 antag)
Cc1ccccc1NC(=O)Cn1nc(-c2ccc(Cl)s2)ccc1=O	none
CC(C)(C)c1ccc(C(=O)OCCNC(=O)c2c(Cl)nc3ccccn23)cc1	TAAR1 antagonist 73 | nonsel antag count 29 | TAAR1 ant conf inactive | Ga16 ag counter inactive | TAAR1 ag counter inactive
CSc1nc(=O)[nH]nc1Sc1ccccc1	none (no result: GPR7 antag, OX1R antag-1, CHO parental Ca, OX1R antag-2)
O=C(CCN1C(=O)C2C3C=CC(C3)C2C1=O)NCCc1ccccc1 (configuration not stated)	TAAR1 antagonist 52 | nonsel antag count inactive | TAAR1 ant conf 52 | Ga16 ag counter inactive | TAAR1 ag counter inactive
COc1ncnc2sc(-c3ccccc3)cc12	none
COc1ccc2cc(-c3[nH]ncc3CN3CCCN(c4ccccc4)CC3)ccc2c1	TAAR1 antagonist 106 | nonsel antag count inactive | TAAR1 ant conf inactive | Ga16 ag counter 22 | TAAR1 ag counter 56
Cc1ccc(-c2nc3ccccc3[nH]2)cc1NC(=S)NC(=O)c1ccccc1Br	OX1R antag-1 87, TAAR1 antagonist 70 | nonsel antag count 36 | TAAR1 ant conf inactive | Ga16 ag counter inactive | TAAR1 ag counter inactive
COc1ccc(-c2cc(NC(=O)Cc3c[nH]c4ccccc34)ccc2Nc2cccnc2)c(OC)c1	TAAR1 antagonist 64 (no result: GPR7 antag, OX1R antag-1, CHO parental Ca, OX1R antag-2) | nonsel antag count 32 | TAAR1 ant conf 52 | Ga16 ag counter inactive | TAAR1 ag counter inactive
Cc1cccn2cc(CCNS(=O)(=O)c3ccc([N+](=O)[O-])cc3)nc12	none
N/C(=N\OC(=O)c1ccc2ccccc2c1)c1cccc([N+](=O)[O-])c1	none
O=C(NCC(c1ccco1)N1CCCC1)c1cccc(S(=O)(=O)N2CCc3ccccc32)c1 (configuration not stated)	none (no result: GPR7 antag, OX1R antag-1, CHO parental Ca, OX1R antag-2)
COC(=O)c1cc2c(c3c4cc(C)ccc4n(C(=O)c4ccccc4)c13)C(=O)N(Cc1ccccc1)C2	TAAR1 antagonist 67 (no result: GPR7 antag, OX1R antag-1, CHO parental Ca, OX1R antag-2) | nonsel antag count 29 | TAAR1 ant conf 56 | Ga16 ag counter inactive | TAAR1 ag counter inactive
Cc1cc(C)n(-c2ccc(C(=O)Nc3ccc(C)c(S(=O)(=O)N4CCOCC4)c3)cc2)n1	TAAR1 antagonist 78 | nonsel antag count 41 | TAAR1 ant conf 55 | Ga16 ag counter 14 | TAAR1 ag counter inactive
